Reference: ChEMBL document CHEMBL1777764, “Synthesis and evaluation of 1-(1H-indol-3-yl)ethanamine derivatives as new antibacterial agents” (Bioorg Med Chem, 2011)

Columns and labels:
Klebsiella pneumoniae = experiment: microbe, parasite or virus in culture; settings: ATCC 35657, 18 h
Streptococcus pneumoniae [1] = experiment: Antibacterial activity against Streptococcus pneumoniae ATCC 49619 after 18 hrs by broth microdilution method; assay type: functional; settings: ATCC 49619, 18 h
Outline: (§1)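 MIC by broth microdilution per ISO 20776-1:2006 and CLSI M07-A8. Inoculum 10^6 cfu/ml in Mueller-Hinton broth […]. Compound serially diluted, final 2 to 128 ug/ml, duplicate rows, no-drug growth control. Read after 18 h at 37 °C as lowest concentration fully inhibiting visible growth. At least two experiments.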

[2] = test system: Staphylococcus epidermidis; experiment: Antibacterial activity against Staphylococcus epidermidis CIP 103627 after 18 hrs by broth microdilution method; assay type: functional; settings: CIP 103627, 18 h
Outline: (§2)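 MIC by broth microdilution per ISO 20776-1:2006 and CLSI M07-A8. Inoculum 10^6 cfu/ml in Mueller-Hinton broth with compound serially diluted, final concentrations 2 to 128 ug/ml, duplicate rows, no-drug growth control. Incubation 18 h at 37 °C. MIC taken as lowest concentration giving complete inhibition of visible growth. Each compound tested at least twice.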

Streptococcus mitis = experiment: Antibacterial activity against Streptococcus mitis CIP 103335 after 18 hrs by broth microdilution method; assay type: functional; settings: CIP 103335, 18 h
Outline: (§3)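 Broth microdilution following ISO 20776-1:2006 and CLSI M07-A8, in Mueller-Hinton broth with 5% sheep blood for these fastidious species. Inoculum was 10^6 cfu/ml, with compound serial dilutions spanning 2 to 128 ug/ml and a compound-free growth control well. Plates were read after 18 h at 37 °C. MIC was the lowest concentration with no visible growth. Each compound was tested at least twice.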

HCT-116 [3] = experiment: Cytotoxicity against human HCT116 cells at 1 uM; assay type: cell-based; settings: hct-116, 1 µM
Staphylococcus aureus [4] = experiment: Antibacterial activity against methicillin-resistant Staphylococcus aureus ATCC 33592 after 18 hrs by broth microdilution method; assay type: functional; settings: ATCC 33592, 18 h
Outline: as §3, with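 “broth.” for “broth with 5% sheep blood for these fastidious species.”, “incubated” for “read after”, “giving complete inhibition of” for “with no”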

KB [5] = experiment: Cytotoxicity against human KB cells at 1 uM; assay type: cell-based
Haemophilus influenzae = experiment: Antibacterial activity against Haemophilus influenzae ATCC 49766 after 18 hrs by broth microdilution method; assay type: functional; settings: ATCC 49766, 18 h
Outline: as §3

[6] = test system: Staphylococcus epidermidis; experiment: Antibacterial activity against Staphylococcus epidermidis ATCC 12228 after 18 hrs by broth microdilution method; assay type: functional; settings: ATCC 12228, 18 h
Outline: as §2

Enterococcus faecium = experiment: Antibacterial activity against Enterococcus faecium CIP 54.32 after 18 hrs by broth microdilution method; assay type: functional; settings: CIP 54.32, 18 h
Outline: as §3, with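 “broth.” for “broth with 5% sheep blood for these fastidious species.”, “incubated” for “read after”, “giving complete inhibition of” for “with no”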

MRC5 [7] = experiment: Cytotoxicity against human MRC5 cells at 10 uM; assay type: cell-based; settings: mrc5, 10 µM
Acinetobacter baumannii = experiment: microbe, parasite or virus in culture; settings: ATCC 19606 = CIP 70.34 = JCM 6841, 18 h
KB [8] = experiment: Cytotoxicity against human KB cells at 10 uM; assay type: cell-based
Staphylococcus aureus [9] = experiment: Antibacterial activity against Staphylococcus aureus CIP 65.6 after 18 hrs by broth microdilution method; assay type: functional; settings: CIP 65.6, 18 h
Outline: as §2

Staphylococcus aureus [10] = experiment: Antibacterial activity against vancomycin intermediate Staphylococcus aureus […] after 18 hrs by broth microdilution method; assay type: functional
Outline: as §3, with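 “broth.” for “broth with 5% sheep blood for these fastidious species.”, “incubated” for “read after”, “giving complete inhibition of” for “with no”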

[11] = test system: Staphylococcus epidermidis; experiment: Antibacterial activity against Staphylococcus epidermidis CIP 81.55 after 18 hrs by broth microdilution method; assay type: functional; settings: CIP 81.55, 18 h
Outline: as §2

Staphylococcus aureus [12] = experiment: Antibacterial activity against methicillin-resistant Staphylococcus aureus CIP 65.25 after 18 hrs by broth microdilution method; assay type: functional; settings: CIP 65.25, 18 h
Outline: as §3, with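 “broth.” for “broth with 5% sheep blood for these fastidious species.”, “incubated” for “read after”, “giving complete inhibition of” for “with no”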

Pseudomonas aeruginosa = experiment: microbe, parasite or virus in culture; settings: CIP 5933, 18 h
Staphylococcus aureus [13] = experiment: Antibacterial activity against Staphylococcus aureus ATCC 29213 after 18 hrs by broth microdilution method; assay type: functional; settings: ATCC 29213, 18 h
Outline: as §2

Staphylococcus aureus [14] = experiment: Antibacterial activity against Staphylococcus aureus CIP 103428 after 18 hrs by broth microdilution method; assay type: functional; settings: CIP 103428, 18 h
Outline: as §2

Serratia marcescens = experiment: microbe, parasite or virus in culture; settings: CIP 103551, 18 h
Enterococcus faecalis = experiment: Antibacterial activity against Enterococcus faecalis ATCC 29212 after 18 hrs by broth microdilution method; assay type: functional; settings: ATCC 29212, 18 h
Outline: as §3, with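 “broth.” for “broth with 5% sheep blood for these fastidious species.”, “incubated” for “read after”, “giving complete inhibition of” for “with no”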

Staphylococcus aureus [15] = experiment: Antibacterial activity against Staphylococcus aureus ATCC 6538 after 18 hrs by broth microdilution method; assay type: functional; settings: ATCC 6538, 18 h
Outline: as §2

Streptococcus agalactiae = experiment: Antibacterial activity against Streptococcus agalactiae ATCC 12400 after 18 hrs by broth microdilution method; assay type: functional; settings: ATCC 12400, 18 h
Outline: as §3, with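 “broth.” for “broth with 5% sheep blood for these fastidious species.”, “incubated” for “read after”, “giving complete inhibition of” for “with no”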

MRC5 [16] = experiment: Cytotoxicity against human MRC5 cells at 1 uM; assay type: cell-based; settings: mrc5, 1 µM
HCT-116 [17] = experiment: Cytotoxicity against human HCT116 cells at 10 uM; assay type: cell-based; settings: hct-116, 10 µM
Escherichia coli = experiment: Antibacterial activity against Escherichia coli ATCC 25922 after 18 hrs by broth microdilution method; assay type: functional; settings: ATCC 25922, 18 h
Outline: as §3, with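 “broth.” for “broth with 5% sheep blood for these fastidious species.”, “incubated” for “read after”, “giving complete inhibition of” for “with no”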

Staphylococcus aureus [18] = experiment: Antibacterial activity against Staphylococcus aureus ATCC 25923 after 18 hrs by broth microdilution method; assay type: functional; settings: ATCC 25923, 18 h
Outline: as §2

Enterobacter cloacae = experiment: microbe, parasite or virus in culture; settings: ATCC 13047, 18 h
Streptococcus pneumoniae [19] = experiment: Antibacterial activity against Streptococcus pneumoniae ATCC 6303 after 18 hrs by broth microdilution method; assay type: functional; settings: ATCC 6303, 18 h
Outline: as §1

Staphylococcus aureus [20] = experiment: Antibacterial activity against Staphylococcus aureus ATCC 9144 after 18 hrs by broth microdilution method; assay type: functional; settings: ATCC 9144, 18 h
Outline: as §2

Streptococcus pyogenes = experiment: Antibacterial activity against Streptococcus pyogenes CIP 104226 after 18 hrs by broth microdilution method; assay type: functional; settings: CIP 104226, 18 h
Outline: as §3, with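 “broth.” for “broth with 5% sheep blood for these fastidious species.”, “incubated” for “read after”, “giving complete inhibition of” for “with no”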

Cl.Cl.Cl.NCC(NO)c1c[nH]c2cc(Cl)ccc12 (stereo unspecified)
MIC (Klebsiella pneumoniae): 64 mg/L
MIC (Streptococcus pneumoniae [1]): 64 mg/L
MIC [2]: 16 mg/L
MIC (Streptococcus mitis): 64 mg/L
Activity (HCT-116 [3]): Non-toxic
MIC (Staphylococcus aureus [4]): 16 mg/L
Activity (KB [5]): Non-toxic
MIC (Haemophilus influenzae): 128 mg/L
MIC [6]: 16 mg/L
MIC (Enterococcus faecium): 128 mg/L
Activity (MRC5 [7]): Non-toxic
MIC (Acinetobacter baumannii): 64 mg/L
Activity (KB [8]): Non-toxic
MIC (Staphylococcus aureus [9]): 16 mg/L
MIC (Staphylococcus aureus [10]): 16 mg/L
MIC [11]: 16 mg/L
MIC (Staphylococcus aureus [12]): 16 mg/L
MIC (Pseudomonas aeruginosa): 64 mg/L
MIC (Staphylococcus aureus [13]): 16 mg/L
MIC (Staphylococcus aureus [14]): 16 mg/L
MIC (Serratia marcescens): 64 mg/L
MIC (Enterococcus faecalis): 128 mg/L
MIC (Staphylococcus aureus [15]): 16 mg/L
MIC (Streptococcus agalactiae): 64 mg/L
Activity (MRC5 [16]): Non-toxic
Activity (HCT-116 [17]): Non-toxic
MIC (Escherichia coli): 32 mg/L
MIC (Staphylococcus aureus [18]): 16 mg/L
MIC (Enterobacter cloacae): 64 mg/L
MIC (Streptococcus pneumoniae [19]): 64 mg/L
MIC (Staphylococcus aureus [20]): 16 mg/L
MIC (Streptococcus pyogenes): 64 mg/L

Cl.Cl.NCC(NO)c1c[nH]c2cc(F)ccc12 (stereo unspecified)
MIC (Klebsiella pneumoniae): 64 mg/L
MIC (Streptococcus pneumoniae [1]): 64 mg/L
MIC [2]: 16 mg/L
MIC (Streptococcus mitis): 64 mg/L
Activity (HCT-116 [3]): Non-toxic
MIC (Staphylococcus aureus [4]): 16 mg/L
Activity (KB [5]): Non-toxic
MIC (Haemophilus influenzae): > 128 mg/L
MIC [6]: 16 mg/L
MIC (Enterococcus faecium): 128 mg/L
Activity (MRC5 [7]): Non-toxic
MIC (Acinetobacter baumannii): 64 mg/L
Activity (KB [8]): Non-toxic
MIC (Staphylococcus aureus [9]): 16 mg/L
MIC (Staphylococcus aureus [10]): 16 mg/L
MIC [11]: 16 mg/L
MIC (Staphylococcus aureus [12]): 16 mg/L
MIC (Pseudomonas aeruginosa): 64 mg/L
MIC (Staphylococcus aureus [13]): 16 mg/L
MIC (Staphylococcus aureus [14]): 16 mg/L
MIC (Serratia marcescens): 64 mg/L
MIC (Enterococcus faecalis): 128 mg/L
MIC (Staphylococcus aureus [15]): 16 mg/L
MIC (Streptococcus agalactiae): 64 mg/L
Activity (MRC5 [16]): Non-toxic
Activity (HCT-116 [17]): Non-toxic
MIC (Escherichia coli): 64 mg/L
MIC (Staphylococcus aureus [18]): 16 mg/L
MIC (Enterobacter cloacae): 64 mg/L
MIC (Streptococcus pneumoniae [19]): 64 mg/L
MIC (Staphylococcus aureus [20]): 16 mg/L
MIC (Streptococcus pyogenes): 64 mg/L

Cl.Cl.NCC(NO)c1c[nH]c2ccc(I)cc12 (stereo unspecified)
MIC (Klebsiella pneumoniae): 64 mg/L
MIC (Streptococcus pneumoniae [1]): 64 mg/L
MIC [2]: 16 mg/L
MIC (Streptococcus mitis): 128 mg/L
Activity (HCT-116 [3]): Non-toxic
MIC (Staphylococcus aureus [4]): 32 mg/L
Activity (KB [5]): Non-toxic
MIC (Haemophilus influenzae): 64 mg/L
MIC [6]: 16 mg/L
MIC (Enterococcus faecium): 128 mg/L
Activity (MRC5 [7]): Non-toxic
MIC (Acinetobacter baumannii): 64 mg/L
Activity (KB [8]): Non-toxic
MIC (Staphylococcus aureus [9]): 16 mg/L
MIC (Staphylococcus aureus [10]): 16 mg/L
MIC [11]: 16 mg/L
MIC (Staphylococcus aureus [12]): 32 mg/L
MIC (Pseudomonas aeruginosa): 64 mg/L
MIC (Staphylococcus aureus [13]): 16 mg/L
MIC (Staphylococcus aureus [14]): 16 mg/L
MIC (Serratia marcescens): 64 mg/L
MIC (Enterococcus faecalis): 128 mg/L
MIC (Staphylococcus aureus [15]): 16 mg/L
MIC (Streptococcus agalactiae): 128 mg/L
Activity (MRC5 [16]): Non-toxic
Activity (HCT-116 [17]): Non-toxic
MIC (Escherichia coli): 32 mg/L
MIC (Staphylococcus aureus [18]): 16 mg/L
MIC (Enterobacter cloacae): 64 mg/L
MIC (Streptococcus pneumoniae [19]): 64 mg/L
MIC (Staphylococcus aureus [20]): 16 mg/L
MIC (Streptococcus pyogenes): 128 mg/L
